Source: PMC7145530 (Nucleic Acids Research, 2019)
Like-named read-outs stand apart in the source and are kept apart here.

Tests used:
[1] = biological target: T1, ALKBH3 (Homo sapiens, UniProt Q96Q83); assay: Demethylation assay by direct detection of formaldehyde; format: biochemical; settings: ferrozine 1 mM or succinate 5 mM; ALKBH3 0.2 μM, RAD51C 4.0 μM
T1 sequence (Q96Q83 1-286): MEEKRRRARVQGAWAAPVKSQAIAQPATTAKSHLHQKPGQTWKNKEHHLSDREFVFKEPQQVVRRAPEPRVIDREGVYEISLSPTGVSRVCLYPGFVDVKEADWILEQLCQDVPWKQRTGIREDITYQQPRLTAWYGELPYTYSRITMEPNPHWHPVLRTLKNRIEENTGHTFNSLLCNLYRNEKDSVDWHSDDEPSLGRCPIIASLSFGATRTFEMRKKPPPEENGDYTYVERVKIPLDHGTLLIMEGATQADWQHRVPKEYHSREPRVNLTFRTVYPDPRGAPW

[2] = biological target: T1, ALKBH3; assay: Isothermal titration calorimetry; format: binding; settings: ITC, 25°C; 1 mM peptide into 15 μM ALKBH3
[3] = biological target: T1, ALKBH3; assay: Yeast two-hybrid with ALKBH3; format: binding; settings: strain pJ69-4A; growth on dropout plates and lacZ reporter
How it was run: (§1)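 Full-length ALKBH2 or ALKBH3 fused to Gal4 binding domain (pGBKT7) was co-transformed with Gal4 activation domain (pACT2) fusions of RAD51, RAD51B, RAD51C, RAD51D, XRCC2 or XRCC3, or empty vectors. Transformants were selected on SD -Leu -Trp plates at 30°C for 2–3 days, then spotted on -His (triple) or -His -Ade (quadruple) dropout plates. lacZ was scored qualitatively by X-gal filter assay.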

[4] = tested on: ALKBH2; assay: Yeast two-hybrid with ALKBH2; format: binding, human; settings: strain pJ69-4A; growth on dropout plates and lacZ reporter
How it was run: as §1

[5] = biological target: T2, His-tagged RAD51C (HIS-RAD51C) (human, UniProt O43502 1-376); assay: pull-down
T2 sequence (looked up): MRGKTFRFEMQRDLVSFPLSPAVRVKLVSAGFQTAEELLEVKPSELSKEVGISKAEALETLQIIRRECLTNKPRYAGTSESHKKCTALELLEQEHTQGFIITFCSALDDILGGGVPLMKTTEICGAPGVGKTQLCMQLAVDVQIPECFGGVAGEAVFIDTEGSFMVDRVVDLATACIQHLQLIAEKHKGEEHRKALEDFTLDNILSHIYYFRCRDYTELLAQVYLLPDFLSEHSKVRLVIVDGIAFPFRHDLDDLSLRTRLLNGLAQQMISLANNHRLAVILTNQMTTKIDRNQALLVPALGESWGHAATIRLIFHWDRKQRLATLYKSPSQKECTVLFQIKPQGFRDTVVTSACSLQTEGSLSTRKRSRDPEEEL

[6] = biological target: T1, ALKBH3; settings: ssDNA substrate; cited from earlier work
[7] = biological target: T1, ALKBH3; assay: Steady-state; format: biochemical; settings: 3′-tailed DNA 0.6–9.6 μM, ALKBH3 0.2 μM, RAD51C or RAD51CΔ42–52 4 μM, FDH-coupled
[8] = biological target: T3, ALKBH3 protein (recombinant, used for ITC) (human, UniProt Q96Q83 1-286); assay: ITC
T3 sequence (looked up): T1 sequence (Q96Q83 1-286)

[9] = tested on: RAD51C; assay: Yeast two-hybrid of ALKBH3 fragments with RAD51C; format: binding, human; settings: ALKBH3 fragments (pGBKT7) with pACT2-RAD51C
How it was run: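 Yeast co-transformed with Gal4 binding-domain (pGBKT7) and activation-domain constructs were plated on SD −Leu −Trp at 30°C for 2–3 days. HIS and ADE2 reporters were scored by spotting onto −Leu −Trp −His or −Leu −Trp −His −Ade plates. lacZ was checked qualitatively by X-gal filter assay.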

**Q.** Which “inhibition of ALKBH3 with RAD51C present” value [1] does the source give for O=S(=O)([O-])c1ccc(-c2nnc(-c3ccccn3)nc2-c2ccc(S(=O)(=O)[O-])cc2)cc1.[Na+].[Na+] [ferrozine, reference compound] here?
**A.** presence of RAD51C could not alleviate the inhibitory effect of ferrozine and succinate

**Q.** For O=C(O)CCC(=O)O [succinate, reference compound], which “inhibition of ALKBH3 with RAD51C present” value [1] is on record?
**A.** presence of RAD51C could not alleviate the inhibitory effect of ferrozine and succinate

**Q.** Which “binding to ALKBH3” value [2] does the source give for QTAEELLEV [p33–41] here?
**A.** failed to bind ALKBH3 under these conditions

**Q.** Which “yeast two-hybrid interaction with ALKBH3” value [3] does the source give for RAD51: human recombinase RAD51 here?
**A.** not with RAD51

**Q.** What about the “yeast two-hybrid interaction with ALKBH2” value [4] of the same molecule?
**A.** could not detect any interaction

B1: RAD51CΔ33–41 (protein)
chain: MRGKTFRFEMQRDLVSFPLSPAVRVKLVSAGFKPSELSKEVGISKAEALETLQIIRRECLTNKPRYAGTSESHKKCTALELLEQEHTQGFIITFCSALDDILGGGVPLMKTTEICGAPGVGKTQLCMQLAVDVQIPECFGGVAGEAVFIDTEGSFMVDRVVDLATACIQHLQLIAEKHKGEEHRKALEDFTLDNILSHIYYFRCRDYTELLAQVYLLPDFLSEHSKVRLVIVDGIAFPFRHDLDDLSLRTRLLNGLAQQMISLANNHRLAVILTNQMTTKIDRNQALLVPALGESWGHAATIRLIFHWDRKQRLATLYKSPSQKECTVLFQIKPQGFRDTVVTSACSLQTEGSLSTRKRSRDPEEEL
modifications: left off: Gal4 activation domain, end not stated, kept
**Q.** With B1 as the molecule, how does the “yeast two-hybrid interaction with ALKBH3” value [3] read?
**A.** partially affected

B2: GST-ALKBH3 fusion protein (natural protein, human, UniProt Q96Q83 1-286, looked up)
chain: T1 sequence (Q96Q83 1-286)
**Q.** Does B2 bind [5]?
**A.** binds

B3: ALKBH3: human oxidative demethylase ALKBH3, tag-less recombinant (protein)
chain: T1 sequence (Q96Q83 1-286)
modifications: left off: Gal4 DNA-binding domain, end not stated, kept
**Q.** Which Km [6] does the source give for B3 here?
**A.** 1.9 µM

**Q.** What about the kcat/KM [6] of the same molecule?
**A.** 14500 M⁻¹ s⁻¹

**Q.** What about the Km [7] of the same molecule?
**A.** 1.4 µM

B4: RAD51CΔ1–18 (protein)
chain: LSPAVRVKLVSAGFQTAEELLEVKPSELSKEVGISKAEALETLQIIRRECLTNKPRYAGTSESHKKCTALELLEQEHTQGFIITFCSALDDILGGGVPLMKTTEICGAPGVGKTQLCMQLAVDVQIPECFGGVAGEAVFIDTEGSFMVDRVVDLATACIQHLQLIAEKHKGEEHRKALEDFTLDNILSHIYYFRCRDYTELLAQVYLLPDFLSEHSKVRLVIVDGIAFPFRHDLDDLSLRTRLLNGLAQQMISLANNHRLAVILTNQMTTKIDRNQALLVPALGESWGHAATIRLIFHWDRKQRLATLYKSPSQKECTVLFQIKPQGFRDTVVTSACSLQTEGSLSTRKRSRDPEEEL
modifications: left off: Gal4 activation domain, end not stated, kept
**Q.** With B4 as the molecule, how does the “yeast two-hybrid interaction with ALKBH3” value [3] read?
**A.** remained unaffected

B5: ΔNTD: remaining amino acid residues (67–376) of RAD51C (protein)
chain: ECLTNKPRYAGTSESHKKCTALELLEQEHTQGFIITFCSALDDILGGGVPLMKTTEICGAPGVGKTQLCMQLAVDVQIPECFGGVAGEAVFIDTEGSFMVDRVVDLATACIQHLQLIAEKHKGEEHRKALEDFTLDNILSHIYYFRCRDYTELLAQVYLLPDFLSEHSKVRLVIVDGIAFPFRHDLDDLSLRTRLLNGLAQQMISLANNHRLAVILTNQMTTKIDRNQALLVPALGESWGHAATIRLIFHWDRKQRLATLYKSPSQKECTVLFQIKPQGFRDTVVTSACSLQTEGSLSTRKRSRDPEEEL
modifications: left off: Gal4 activation domain, end not stated, kept
**Q.** For B5, which “yeast two-hybrid interaction with ALKBH3” value [3] is on record?
**A.** completely abrogated the interaction

**Q.** For KPSELSKEVGI [synthetic peptide p42–52 of RAD51C], which Kd [8] is on record?
**A.** 4 µM

**Q.** And the “stoichiometry N” value [8]?
**A.** 1

B6: RAD51CΔ53–66 (protein)
chain: MRGKTFRFEMQRDLVSFPLSPAVRVKLVSAGFQTAEELLEVKPSELSKEVGIECLTNKPRYAGTSESHKKCTALELLEQEHTQGFIITFCSALDDILGGGVPLMKTTEICGAPGVGKTQLCMQLAVDVQIPECFGGVAGEAVFIDTEGSFMVDRVVDLATACIQHLQLIAEKHKGEEHRKALEDFTLDNILSHIYYFRCRDYTELLAQVYLLPDFLSEHSKVRLVIVDGIAFPFRHDLDDLSLRTRLLNGLAQQMISLANNHRLAVILTNQMTTKIDRNQALLVPALGESWGHAATIRLIFHWDRKQRLATLYKSPSQKECTVLFQIKPQGFRDTVVTSACSLQTEGSLSTRKRSRDPEEEL
modifications: left off: Gal4 activation domain, end not stated, kept
**Q.** Which “yeast two-hybrid interaction with ALKBH3” value [3] does the source give for B6 here?
**A.** remained unaffected

B7: RAD51CΔ19–32 (protein)
chain: MRGKTFRFEMQRDLVSFPQTAEELLEVKPSELSKEVGISKAEALETLQIIRRECLTNKPRYAGTSESHKKCTALELLEQEHTQGFIITFCSALDDILGGGVPLMKTTEICGAPGVGKTQLCMQLAVDVQIPECFGGVAGEAVFIDTEGSFMVDRVVDLATACIQHLQLIAEKHKGEEHRKALEDFTLDNILSHIYYFRCRDYTELLAQVYLLPDFLSEHSKVRLVIVDGIAFPFRHDLDDLSLRTRLLNGLAQQMISLANNHRLAVILTNQMTTKIDRNQALLVPALGESWGHAATIRLIFHWDRKQRLATLYKSPSQKECTVLFQIKPQGFRDTVVTSACSLQTEGSLSTRKRSRDPEEEL
modifications: left off: Gal4 activation domain, end not stated, kept
**Q.** For B7, which “yeast two-hybrid interaction with ALKBH3” value [3] is on record?
**A.** remained unaffected

B8: ALKBH3 (amino acids 175–286): C-terminal segment of ALKBH3 (protein)
chain: SLLCNLYRNEKDSVDWHSDDEPSLGRCPIIASLSFGATRTFEMRKKPPPEENGDYTYVERVKIPLDHGTLLIMEGATQADWQHRVPKEYHSREPRVNLTFRTVYPDPRGAPW
modifications: left off: Gal4 DNA-binding domain, end not stated, kept
**Q.** Which “yeast two-hybrid interaction with RAD51C” value [9] does the source give for B8 here?
**A.** interacted with RAD51C

B9: RAD51C-NTD: NTD consisting of 1–66 amino acid residues (protein)
chain: MRGKTFRFEMQRDLVSFPLSPAVRVKLVSAGFQTAEELLEVKPSELSKEVGISKAEALETLQIIRR
modifications: left off: Gal4 activation domain, end not stated, kept
**Q.** For B9, which “yeast two-hybrid interaction with ALKBH3” value [3] is on record?
**A.** robust interaction
